Test results taken from ChEMBL document CHEMBL1821649, “Synthesis, characterization of some benzazoles bearing pyridine moiety: search for novel anticancer agents” (2011).

Key:
Type in all cases: functional
A498 = test: Antitumor activity against human A498 cells after 48 hrs by SRB assay; settings: A498, 48 h
In short: (§1)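 NCI-60 human tumour cell panel run under the National Cancer Institute Drug Evaluation Branch protocol. Compounds passing a single-dose prescreen were retested on all lines at five 10-fold dilutions. Growth was expressed as percent growth of treated cells. Response parameters were GI50 (molar concentration giving 50% growth inhibition), TGI (total growth inhibition) and LC50 (median lethal concentration).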

SNB-19 = test: Antitumor activity against human SNB19 cells after 48 hrs by SRB assay; settings: SNB-19, 48 h; in short: as §1
HT-29 = test: Antitumor activity against human HT-29 cells after 48 hrs by SRB assay; settings: HT-29, 48 h; in short: as §1
NCI-H460 = test: Antitumor activity against human NCI-H460 cells after 48 hrs by SRB assay; settings: NCI-H460, 48 h; in short: as §1
SK-MEL-28 = test: Antitumor activity against human SK-MEL-28 cells after 48 hrs by SRB assay; settings: SK-MEL-28, 48 h; in short: as §1
UACC-257 = test: Antitumor activity against human UACC257 cells after 48 hrs by SRB assay; settings: UACC-257, 48 h
In short: (§2)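 NCI-60 human cancer cell line panel run under the NCI Drug Evaluation Branch protocol. Compounds were first screened at a single dose. Those meeting preset inhibition thresholds were retested at five 10-fold dilutions. Output was percent growth of treated cells, given as % growth inhibition. GI50, TGI and LC50 values were derived from the five-dose data.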

MDA-MB-231 = test: Antitumor activity against human MDA-MB-231 cells after 48 hrs by SRB assay; settings: MDA-MB-231, 48 h; in short: as §1
CCRF-CEM = test: Antitumor activity against human CCRF-CEM cells after 48 hrs by SRB assay; in short: as §1
SF-295 = test: Antitumor activity against human SF295 cells after 48 hrs by SRB assay; settings: SF-295, 48 h; in short: as §1
SNB-75 = test: Antitumor activity against human SNB75 cells after 48 hrs by SRB assay; settings: SNB-75, 48 h; in short: as §1
MDA-MB-468 = test: Antitumor activity against human MDA-MB-468 cells after 48 hrs by SRB assay; settings: MDA-MB-468, 48 h; in short: as §1
NCI-H226 = test: Antitumor activity against human NCI-H226 cells after 48 hrs by SRB assay; settings: NCI-H226, 48 h; in short: as §1
MOLT-4 = test: Antitumor activity against human MOLT4 cells after 48 hrs by SRB assay; settings: MOLT-4, 48 h; in short: as §1
RXF 393 = test: Antitumor activity against human RXF393 cells after 48 hrs by SRB assay; settings: RXF 393, 48 h; in short: as §1
IGROV-1 = test: Antitumor activity against human IGROV1 cells after 48 hrs by SRB assay; settings: IGROV-1, 48 h; in short: as §1
HOP-62 = test: Antitumor activity against human HOP62 cells after 48 hrs by SRB assay; settings: HOP-62, 48 h; in short: as §1
OVCAR-5 = test: Antitumor activity against human OVCAR5 cells after 48 hrs by SRB assay; settings: OVCAR-5, 48 h; in short: as §1
Malme-3M = test: Antitumor activity against human MALME-3M cells after 48 hrs by SRB assay; in short: as §1
A549 = test: Antitumor activity against human A549 cells after 48 hrs by SRB assay; settings: A549, 48 h; in short: as §1
LOX IMVI = test: Antitumor activity against human LOXIMVI cells after 48 hrs by SRB assay; in short: as §1
COLO 205 = test: Antitumor activity against human COLO205 cells after 48 hrs by SRB assay; settings: COLO 205, 48 h; in short: as §1
SR = test: Antitumor activity against human SR cells after 48 hrs by SRB assay; in short: as §1
NCI-H322M = test: Antitumor activity against human NCI-H322M cells after 48 hrs by SRB assay; in short: as §1
OVCAR-3 = test: Antitumor activity against human OVCAR3 cells after 48 hrs by SRB assay; settings: OVCAR-3, 48 h; in short: as §1
SN12C = test: Antitumor activity against human SN12C cells after 48 hrs by SRB assay; in short: as §1
UACC-62 = test: Antitumor activity against human UACC62 cells after 48 hrs by SRB assay; settings: UACC-62, 48 h; in short: as §2
BT-549 = test: Antitumor activity against human BT549 cells after 48 hrs by SRB assay; settings: BT-549, 48 h; in short: as §1
SF-539 = test: Antitumor activity against human SF539 cells after 48 hrs by SRB assay; settings: SF-539, 48 h; in short: as §1
SK-OV-3 = test: Antitumor activity against human SKOV3 cells after 48 hrs by SRB assay; settings: SK-OV-3, 48 h; in short: as §1
[1] = Antitumor activity against human […] cells after 48 hrs by SRB assay; in short: as §1
NCI/ADR-RES = test: Antitumor activity against human NCI/ADR-RES cells after 48 hrs by SRB assay; in short: as §1
[2] = read-out: LC50 (the source's name)

SMILES: COc1ccc(-c2c(C#N)cnc(N)c2-c2nc3cc(C)c(C)cc3[nH]2)cc1
- GI50 (A498): 10.7 µM
- TGI (A498): 63.6 µM
- CC50 (A498; [2]): > 100 µM
- GI50 (SNB-19): 7.06 µM
- LC50 (median lethal concentration) (SNB-19): > 100 µM
- TGI (SNB-19): 57.1 µM
- GI50 (HT-29): 4.79 µM
- TGI (HT-29): > 100 µM
- CC50 (HT-29; [2]): > 100 µM
- GI50 (NCI-H460): 18.1 µM
- LC50 (median lethal concentration) (NCI-H460): > 100 µM
- TGI (NCI-H460): > 100 µM
- GI50 (SK-MEL-28): 17.2 µM
- LC50 (median lethal concentration) (SK-MEL-28): > 100 µM
- TGI (SK-MEL-28): > 100 µM
- GI50 (UACC-257): 52 µM
- LC50 (UACC-257): > 100 µM
- TGI (UACC-257): > 100 µM
- GI50 (MDA-MB-231): 8.28 µM
- TGI (MDA-MB-231): > 100 µM
- CC50 (MDA-MB-231; [2]): > 100 µM
- GI50 (CCRF-CEM): 25.6 µM
- LC50 (CCRF-CEM): > 100 µM
- TGI (CCRF-CEM): > 100 µM
- GI50 (SF-295): 6.41 µM
- TGI (SF-295): 23.4 µM
- CC50 (SF-295; [2]): 68.2 µM
- GI50 (SNB-75): 2.36 µM
- LC50 (SNB-75): 32.4 µM
- TGI (SNB-75): 8.19 µM
- GI50 (MDA-MB-468): 6.22 µM
- TGI (MDA-MB-468): 23.1 µM
- CC50 (MDA-MB-468; [2]): 68 µM
- GI50 (NCI-H226): 16.4 µM
- TGI (NCI-H226): > 100 µM
- CC50 (NCI-H226; [2]): > 100 µM
- GI50 (MOLT-4): > 100 µM
- LC50 (MOLT-4): > 100 µM
- TGI (MOLT-4): > 100 µM
- GI50 (RXF 393): 6.68 µM
- TGI (RXF 393): 20.4 µM
- CC50 (RXF 393; [2]): 54.1 µM
- GI50 (IGROV-1): 16 µM
- LC50 (IGROV-1): > 100 µM
- TGI (IGROV-1): > 100 µM
- GI50 (HOP-62): 3.65 µM
- TGI (HOP-62): 14.4 µM
- CC50 (HOP-62; [2]): 45.2 µM
- GI50 (OVCAR-5): 52.4 µM
- TGI (OVCAR-5): > 100 µM
- CC50 (OVCAR-5; [2]): > 100 µM
- GI50 (Malme-3M): 6 µM
- LC50 (Malme-3M): > 100 µM
- TGI (Malme-3M): 48.3 µM
- GI50 (A549): 6.54 µM
- TGI (A549): 72.5 µM
- CC50 (A549; [2]): > 100 µM
- GI50 (LOX IMVI): 5.74 µM
- TGI (LOX IMVI): > 100 µM
- CC50 (LOX IMVI; [2]): > 100 µM
- GI50 (COLO 205): 7.78 µM
- LC50 (COLO 205): > 100 µM
- TGI (COLO 205): 63.7 µM
- GI50 (SR): 5.64 µM
- LC50 (median lethal concentration) (SR): > 100 µM
- TGI (SR): > 100 µM
- GI50 (NCI-H322M): 15.5 µM
- TGI (NCI-H322M): > 100 µM
- CC50 (NCI-H322M; [2]): > 100 µM
- GI50 (OVCAR-3): 14.8 µM
- TGI (OVCAR-3): 30.4 µM
- CC50 (OVCAR-3; [2]): 62.2 µM
- GI50 (SN12C): 25.4 µM
- TGI (SN12C): > 100 µM
- CC50 (SN12C; [2]): > 100 µM
- GI50 (UACC-62): 72.2 µM
- LC50 (UACC-62): > 100 µM
- TGI (UACC-62): > 100 µM
- GI50 (BT-549): 30.6 µM
- TGI (BT-549): > 100 µM
- CC50 (BT-549; [2]): > 100 µM
- GI50 (SF-539): 11.5 µM
- TGI (SF-539): 41.9 µM
- CC50 (SF-539; [2]): > 100 µM
- GI50 (SK-OV-3): 4.84 µM
- LC50 (SK-OV-3): 59.6 µM
- TGI (SK-OV-3): 18.4 µM
- GI50 [1]: 9.8 µM
- TGI [1]: 65.7 µM
- CC50 [1, 2]: > 100 µM
- GI50 (NCI/ADR-RES): 6.84 µM
- TGI (NCI/ADR-RES): > 100 µM
- CC50 (NCI/ADR-RES; [2]): > 100 µM
